Activity calls are given as the source filed them. The calls are words filed in the database; no cut-off is given here.

47 molecules from ChEMBL document CHEMBL1140723, “Positive and negative modulation of group I metabotropic glutamate receptors” (J Med Chem, 2008) can be followed below.

Test [1] addresses T1, Metabotropic glutamate receptor 5 (Rattus norvegicus, UniProt P31424). Description: Displacement of [3H]MPEP from rat mGluR5. (In a radioligand displacement assay an active substance lowers the binding of a labelled ligand.)
Test [2] concerns the target T2, Metabotropic glutamate receptor 1 (Rattus norvegicus, UniProt P23385). Briefly: Antagonist activity at rat mGluR1 expressed in cerebellar granule cells assessed as accumulation of [3H]inositol phosphate. It is filed as functional, cell-based.
In test [3] the target is Metabotropic glutamate receptor 5 (Rattus norvegicus) (UniProt P31424). Description: Displacement of [3H]MPEP from rat mGluR5 upto 10 uM. Put shortly: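 Membranes were washed four times in 50 mM Tris-HCl pH 8.0 and resuspended in 50 mM Tris-HCl pH 7.5. 125–250 µg protein was incubated with 5 nM [3H]MPEP and test agent (up to 10 µM), up to 5% DMSO, 60 min at RT. Nonspecific binding: 10 µM MPEP. Filtered on glass fibre filters, rinsed with ice-cold buffer, then scintillation counted.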

Test [4] deals with T1, Metabotropic glutamate receptor 5. Description: Antagonist activity at mGluR5 in Sprague-Dawley rat astrocyte assessed as L-quisqualate induced potentiation of intracellular calcium level by FLIPR assay. The class given is functional, cell-based.
Test [5] has as its target T3, Metabotropic glutamate receptor 5 (Homo sapiens, UniProt P41594). Briefly: Antagonist activity at human mGluR5 expressed in CHO cells assessed as L-glutamate induced potentiation of intracellular calcium level by FLIPR assay. The class given is functional, cell-based. The gist of the method: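 Human mGluR5 FLIPR calcium assay. Cells were loaded with Ca-sensitive dye for 2 h at RT in HEPES-buffered saline, pH 7.3. The dye kit contained glutamic-pyruvate transferase, Na-pyruvate and pyridoxal phosphate to avoid glutamate build-up. Compounds were preincubated 5 min before L-glutamate, and the intracellular calcium rise was read as RFU.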
(Calcium flux is commonly read through the fluorescence of an indicator in the cells.)
Target sequence in this assay (P41594 whole entry): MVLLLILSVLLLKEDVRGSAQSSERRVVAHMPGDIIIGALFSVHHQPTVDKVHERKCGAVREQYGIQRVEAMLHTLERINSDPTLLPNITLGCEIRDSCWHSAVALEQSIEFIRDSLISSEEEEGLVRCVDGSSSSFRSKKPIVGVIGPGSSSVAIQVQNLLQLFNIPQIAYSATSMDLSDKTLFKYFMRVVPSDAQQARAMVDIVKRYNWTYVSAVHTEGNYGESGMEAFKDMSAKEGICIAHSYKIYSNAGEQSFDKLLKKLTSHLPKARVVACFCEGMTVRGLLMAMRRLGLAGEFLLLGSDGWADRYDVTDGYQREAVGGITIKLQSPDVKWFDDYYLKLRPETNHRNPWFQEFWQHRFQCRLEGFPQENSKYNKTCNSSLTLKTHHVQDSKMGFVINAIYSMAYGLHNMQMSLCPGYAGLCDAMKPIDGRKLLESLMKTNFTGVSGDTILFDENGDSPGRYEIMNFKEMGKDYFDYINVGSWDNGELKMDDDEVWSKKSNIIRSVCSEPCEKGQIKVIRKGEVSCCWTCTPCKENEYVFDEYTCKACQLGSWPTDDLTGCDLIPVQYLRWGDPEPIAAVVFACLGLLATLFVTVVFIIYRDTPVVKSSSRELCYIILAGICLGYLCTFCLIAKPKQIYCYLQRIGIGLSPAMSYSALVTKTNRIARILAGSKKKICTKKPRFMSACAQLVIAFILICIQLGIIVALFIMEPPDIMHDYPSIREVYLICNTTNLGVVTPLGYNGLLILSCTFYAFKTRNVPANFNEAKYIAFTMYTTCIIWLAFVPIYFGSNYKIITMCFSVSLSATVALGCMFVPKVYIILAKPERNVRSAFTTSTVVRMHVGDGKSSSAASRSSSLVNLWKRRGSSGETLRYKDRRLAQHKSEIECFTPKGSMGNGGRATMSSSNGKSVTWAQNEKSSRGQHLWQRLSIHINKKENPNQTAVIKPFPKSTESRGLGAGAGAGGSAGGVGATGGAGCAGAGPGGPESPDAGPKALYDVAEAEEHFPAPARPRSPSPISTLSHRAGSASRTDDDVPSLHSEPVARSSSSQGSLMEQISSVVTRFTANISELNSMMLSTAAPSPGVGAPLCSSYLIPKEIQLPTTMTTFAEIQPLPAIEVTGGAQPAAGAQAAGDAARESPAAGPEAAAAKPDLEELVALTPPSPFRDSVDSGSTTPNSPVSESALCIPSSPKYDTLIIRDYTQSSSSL

The target of test [6] is T3, Metabotropic glutamate receptor 5. Briefly: Positive modulation of human mGluR5 assessed as fold left shift of L-glutamate EC50 by calcium FLIPR assay.
Target sequence in this assay (P41594 21-1212 limits assumed): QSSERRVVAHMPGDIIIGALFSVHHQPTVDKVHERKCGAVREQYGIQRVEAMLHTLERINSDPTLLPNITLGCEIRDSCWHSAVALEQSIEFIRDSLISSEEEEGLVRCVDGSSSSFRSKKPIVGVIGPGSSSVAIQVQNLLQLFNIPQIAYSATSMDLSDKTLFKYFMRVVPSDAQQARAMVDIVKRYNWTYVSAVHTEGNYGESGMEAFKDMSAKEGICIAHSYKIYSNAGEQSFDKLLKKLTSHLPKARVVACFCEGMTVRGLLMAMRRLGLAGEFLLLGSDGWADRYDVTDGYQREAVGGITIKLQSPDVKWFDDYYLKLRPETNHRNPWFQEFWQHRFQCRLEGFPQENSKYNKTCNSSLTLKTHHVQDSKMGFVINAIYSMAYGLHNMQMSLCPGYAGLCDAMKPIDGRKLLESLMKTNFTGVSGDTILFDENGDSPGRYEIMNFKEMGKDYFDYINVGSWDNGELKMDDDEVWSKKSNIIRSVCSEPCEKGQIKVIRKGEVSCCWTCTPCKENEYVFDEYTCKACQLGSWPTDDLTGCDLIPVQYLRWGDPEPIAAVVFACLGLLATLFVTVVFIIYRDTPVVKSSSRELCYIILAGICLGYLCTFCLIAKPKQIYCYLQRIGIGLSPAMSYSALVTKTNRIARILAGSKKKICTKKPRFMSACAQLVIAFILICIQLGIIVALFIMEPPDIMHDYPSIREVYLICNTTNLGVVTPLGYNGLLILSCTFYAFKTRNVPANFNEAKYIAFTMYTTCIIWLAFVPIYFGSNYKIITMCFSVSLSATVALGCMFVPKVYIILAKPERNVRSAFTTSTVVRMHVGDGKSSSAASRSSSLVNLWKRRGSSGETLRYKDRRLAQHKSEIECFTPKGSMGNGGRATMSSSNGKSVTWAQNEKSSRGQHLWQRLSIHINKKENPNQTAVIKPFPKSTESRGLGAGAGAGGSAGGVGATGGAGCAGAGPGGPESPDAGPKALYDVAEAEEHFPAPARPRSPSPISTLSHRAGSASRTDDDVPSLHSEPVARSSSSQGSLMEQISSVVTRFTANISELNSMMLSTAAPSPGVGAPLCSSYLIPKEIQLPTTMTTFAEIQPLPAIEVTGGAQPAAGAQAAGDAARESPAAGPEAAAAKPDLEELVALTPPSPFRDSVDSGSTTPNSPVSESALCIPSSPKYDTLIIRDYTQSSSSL
For test [7], the target named is Metabotropic glutamate receptor 5 (Rattus norvegicus) (UniProt P31424). Briefly: Positive modulation of rat mGluR5 assessed as fold left shift of L-quisqualate EC50 by calcium FLIPR assay.
The target in test [8] is Metabotropic glutamate receptor 1 (Rattus norvegicus) (UniProt P23385). Description: (§1) Antagonist activity at rat mGluR1 by FLIPR assay. It is filed as functional.
Test [9] concerns the target Metabotropic glutamate receptor 5 (Rattus norvegicus) (UniProt P31424). Briefly: Reversal of antagonist activity at Sprague-Dawley rat astrocyte mGluR5 in presence of L-quisqualate mGluR5 agonist at 10 uM by FLIPR assay. The class given is functional.
Test [10] addresses T3, Metabotropic glutamate receptor 5. Description: Reversal of antagonist activity at human mGluR5 expressed in CHO cells in presence of L-glutamate mGluR5 agonist at 10 uM by FLIPR assay. The class given is functional, cell-based.
Target sequence in this assay (P41594 21-1212 limits assumed): as above
For test [11], the target named is T2, Metabotropic glutamate receptor 1. The description is as §1. The class given is functional.

Chain of Metabotropic glutamate receptor 5 (Rattus norvegicus) (P31424 21-1203 limits assumed): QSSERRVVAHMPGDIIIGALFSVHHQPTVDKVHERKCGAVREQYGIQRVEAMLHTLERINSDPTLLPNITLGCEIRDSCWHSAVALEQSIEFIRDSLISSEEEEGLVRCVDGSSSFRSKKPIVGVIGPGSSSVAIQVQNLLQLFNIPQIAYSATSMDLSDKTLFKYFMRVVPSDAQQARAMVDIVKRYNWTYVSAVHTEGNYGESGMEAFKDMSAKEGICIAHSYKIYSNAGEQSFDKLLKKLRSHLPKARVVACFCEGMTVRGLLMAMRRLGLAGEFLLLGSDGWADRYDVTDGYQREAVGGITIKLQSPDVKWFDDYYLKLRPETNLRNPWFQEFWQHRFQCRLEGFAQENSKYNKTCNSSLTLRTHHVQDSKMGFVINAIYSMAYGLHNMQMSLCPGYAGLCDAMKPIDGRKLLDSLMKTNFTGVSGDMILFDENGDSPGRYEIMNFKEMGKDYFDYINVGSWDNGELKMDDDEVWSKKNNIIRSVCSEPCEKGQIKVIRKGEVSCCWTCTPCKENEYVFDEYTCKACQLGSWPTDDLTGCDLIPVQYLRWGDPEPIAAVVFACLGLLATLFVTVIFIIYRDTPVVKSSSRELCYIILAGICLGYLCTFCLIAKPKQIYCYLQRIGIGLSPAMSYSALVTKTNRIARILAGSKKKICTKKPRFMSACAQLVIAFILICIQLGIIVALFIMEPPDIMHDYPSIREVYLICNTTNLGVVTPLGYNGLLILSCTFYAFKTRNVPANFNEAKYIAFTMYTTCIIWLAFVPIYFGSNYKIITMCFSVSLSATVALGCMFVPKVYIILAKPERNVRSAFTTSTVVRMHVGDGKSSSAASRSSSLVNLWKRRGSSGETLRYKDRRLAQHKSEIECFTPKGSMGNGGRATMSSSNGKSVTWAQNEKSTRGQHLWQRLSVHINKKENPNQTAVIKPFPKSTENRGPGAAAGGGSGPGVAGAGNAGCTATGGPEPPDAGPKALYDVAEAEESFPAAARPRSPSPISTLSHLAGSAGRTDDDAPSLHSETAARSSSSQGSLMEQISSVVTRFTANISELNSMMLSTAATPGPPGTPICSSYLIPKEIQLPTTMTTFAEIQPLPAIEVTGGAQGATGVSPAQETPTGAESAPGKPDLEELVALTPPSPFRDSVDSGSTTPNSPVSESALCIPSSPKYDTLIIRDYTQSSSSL
T1 sequence (P31424 whole entry): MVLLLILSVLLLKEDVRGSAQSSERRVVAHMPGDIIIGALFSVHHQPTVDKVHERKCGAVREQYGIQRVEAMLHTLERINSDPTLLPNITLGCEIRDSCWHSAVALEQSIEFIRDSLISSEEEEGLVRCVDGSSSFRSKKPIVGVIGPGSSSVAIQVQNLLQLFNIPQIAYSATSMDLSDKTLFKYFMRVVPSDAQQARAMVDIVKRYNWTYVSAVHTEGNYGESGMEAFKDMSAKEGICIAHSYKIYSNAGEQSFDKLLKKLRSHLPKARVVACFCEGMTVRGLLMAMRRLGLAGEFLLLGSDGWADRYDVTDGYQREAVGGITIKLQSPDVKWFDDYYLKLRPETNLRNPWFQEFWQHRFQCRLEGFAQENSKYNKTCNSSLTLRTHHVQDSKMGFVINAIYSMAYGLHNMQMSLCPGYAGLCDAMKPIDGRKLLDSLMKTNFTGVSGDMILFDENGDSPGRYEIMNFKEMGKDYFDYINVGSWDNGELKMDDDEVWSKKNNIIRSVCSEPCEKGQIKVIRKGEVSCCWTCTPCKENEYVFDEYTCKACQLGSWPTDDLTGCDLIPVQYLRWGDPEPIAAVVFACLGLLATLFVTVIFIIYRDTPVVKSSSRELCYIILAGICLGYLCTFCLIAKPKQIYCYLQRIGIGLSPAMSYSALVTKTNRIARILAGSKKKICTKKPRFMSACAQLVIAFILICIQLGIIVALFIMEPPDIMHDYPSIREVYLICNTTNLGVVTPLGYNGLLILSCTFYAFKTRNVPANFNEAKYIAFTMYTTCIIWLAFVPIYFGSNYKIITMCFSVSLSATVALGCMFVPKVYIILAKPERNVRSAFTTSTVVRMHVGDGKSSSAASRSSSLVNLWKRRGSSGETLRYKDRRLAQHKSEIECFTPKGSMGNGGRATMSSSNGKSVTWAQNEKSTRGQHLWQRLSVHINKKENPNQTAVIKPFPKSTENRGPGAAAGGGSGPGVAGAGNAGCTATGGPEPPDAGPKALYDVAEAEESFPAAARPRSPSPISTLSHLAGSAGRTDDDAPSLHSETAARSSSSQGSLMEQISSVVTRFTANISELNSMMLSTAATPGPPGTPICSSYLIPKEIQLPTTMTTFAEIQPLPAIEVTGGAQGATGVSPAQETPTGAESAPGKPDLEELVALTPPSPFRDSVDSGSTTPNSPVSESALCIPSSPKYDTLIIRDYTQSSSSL

In [1], `CC1(C)CC(=O)c2ccc(C#Cc3ccccn3)nc2C1` came in with an IC50 of 2.6 µM and a Ki of 210 nM.
With `COc1ccc(N2CCN(c3nc4c(cc3C#N)C(=O)CC(C)(C)C4)CC2)cc1`, the IC50 in test [2] was 7600 nM. Besides, the outcome in test [3] was inactive.
On to `CC1(C)CC(=O)c2cc(C#N)c(NCc3ccccc3)nc2C1`, for which the IC50 in [2] was 2500 nM. In addition, the outcome in test [3] was inactive.
As for `O=C(NC12CC3CC(CC(C3)C1)C2)c1cnccn1`, in test [2], the IC50 was determined as 7000 nM.
With `CCc1nc(C#N)c(N2CCc3ccccc3CC2)nc1C`, the IC50 in test [2] amounted to 6 nM.
Regarding `CC1(C)CC(=O)c2cc(Br)c(N3CCN(c4ccc(F)cc4)CC3)nc2C1`, the concentration for half-maximal inhibition (IC50) in test [2] was no more than 1000 nM; in [1], 37 µM.
Take `O=C(NC12CC3CC(CC(C3)C1)C2)c1ccc2ccccc2n1`: the IC50 in test [2] was 440 nM.
Molecule `O[C@H]1CCCc2nc(C#Cc3ccccc3)ccc21` returned a Ki in test [1] of 9280 nM. Also, the EC50 stood at 250 nM in [4] and 1080 nM in test [5]. The Activity is 2.5 in test [6] and 2 in test [7].
As for `O=C(NC12CC3CC(CC(C3)C1)C2)c1cnc2ccccc2n1`, the IC50 in test [2] was 5 nM.
Turning to `CC1(C)CC(=O)c2cc(-c3cncnc3)c(NC3CCCC3)nc2C1`, the result in [3] and in test [8] was inactive.
For the molecule `CC1(C)CC(=O)c2cc(C#N)c(NC3Cc4ccccc4C3)nc2C1`, in test [2], the IC50 was determined as 1900 nM. The outcome in test [3] was inactive.
`O=C1CCCc2nc(C#Cc3ccccc3)ccc21`: in [1], the Ki was found to be 800 nM. Also, in test [4], the EC50 was determined as 34 nM. Moreover, the result in [9] and in test [10] was Active. In addition, the Activity in [6] came out at 3.2; in test [7], 2.
Take `O=C1CCCc2nc(N3CCN(c4ccccc4)CC3)ccc21`: the IC50 in [2] amounted to 10400 nM. For the same molecule, the outcome in [3] was inactive.
In the case of `CC1(C)CC(=O)c2cc(C(=O)O)c(NC3CCCC3)nc2C1`, the outcome in test [3] was inactive. The molecule further showed an IC50 in test [11] of 23 µM.
For `CC1(C)CC(=O)c2cc(C#N)c(N3CCN(c4ccccc4)CC3)nc2C1`, the IC50 in test [2] stood at 130 nM. For the same molecule, the outcome in [3] was inactive.
`CC1(C)CC(=O)c2cc(Cl)c(NC3CCCC3)nc2C1`: the IC50 in [11] came to 7.9 µM.
Consider `CC1(C)CC(=O)c2ccc(NCc3ccccc3)nc2C1`, for which the concentration for half-maximal inhibition (IC50) in [2] was found to be 45000 nM; in test [1] it was 8.1 µM.
For the molecule `CC1(C)CC(=O)c2cc([N+](=O)[O-])c(NC3CC=C(c4ccc(F)cc4)CC3)nc2C1` (stereo not given), the outcome in test [3] was inactive. This molecule also came in with a half-inhibitory concentration (IC50) in test [11] of 12 µM.
Take `N#Cc1cc2c(nc1NC1CCCCC1)CCCC2=O`: in test [2], the IC50 was found to be 3000 nM. Also, in test [3], the outcome was inactive.
With `CC1(C)CC(=O)c2cc(C#N)c(NC34CC5CC(CC(C5)C3)C4)nc2C1`, the result in test [3] was inactive.
Regarding `CC1(C)CC(=O)c2cc(C#N)c(N3CC=C(c4ccc(F)cc4)CC3)nc2C1`, the IC50 in test [2] was determined as 110 nM. Further, the result in test [3] was inactive.
In the case of `CC1(C)CC(=O)c2cc(-c3nn[nH]n3)c(NC3CCCC3)nc2C1`, in [3], the result was inactive. Besides, in [11], the IC50 came out at 13 µM.
Take `CC1(C)CC(=O)c2cc(C#N)c(N3CCN(c4ccc(F)cc4)CC3)nc2C1`: in [2], the IC50 is 160 nM. Moreover, in test [3], the result was inactive.
With `COC1CCCc2nc(C#Cc3ccccc3)ccc21` (stereo not given), in test [1], the IC50 was determined as 0.08 µM and the Ki was determined as 139 nM.
Regarding `CC1(C)CC(=O)c2cc(C#N)c(NC3CCCC3)nc2C1`, the half-inhibitory concentration (IC50) in test [2] was 78 nM; in test [1] it was 49 µM.
The matching figures for `CN(Cc1ccccc1)c1nc2c(cc1C#N)C(=O)CCC2`: 25000 nM and 80 µM.
`N#Cc1cc2c(nc1SCc1ccccc1)CCCC2=O`: the IC50 in test [2] is 30000 nM. Moreover, the result in test [3] was inactive.
In the case of `CC1(C)CC(=O)c2cc(N3CCOCC3)c(N3CC=C(c4ccc(F)cc4)CC3)nc2C1`, in test [3], the outcome was inactive. For the same molecule, half-maximal inhibition in [11] (IC50) was put at 15 µM.
Turning to `CC1(C)CC(=O)c2ccc(OCc3ccccc3)nc2C1`, the IC50 in [2] is 21000 nM; in test [1], 12 µM.
`C(#Cc1ccc2c(n1)CCCC2)c1ccccc1`: in [1], the IC50 came to 0.51 µM and the affinity, expressed as Ki, was 1500 nM.
The molecule `CC1(C)CC(=O)c2cc(Br)c(NC3CCCC3)nc2C1` showed an IC50 in [1] of 29 µM. Moreover, the outcome in test [8] was inactive.
For `CN(Cc1ccccc1)c1nc2c(cc1C#N)C(=O)CC(C)(C)C2`, the IC50 in test [2] was found to be 5300 nM. Further, the outcome in test [3] was inactive.
Molecule `OC1CCCc2nc(C#Cc3ccccc3)ccc21` (stereo not given) came in with a Ki in [1] of 7600 nM. Also, the EC50 in [4] was 490 nM; in [5] it was 1130 nM. Besides, the Activity came out at 2 in test [6] and 2.2 in test [7].
For the molecule `CC1(C)CC(=O)c2cc(C#N)c(SCc3ccccc3)nc2C1`, the IC50 in test [2] is 4800 nM; in [1] it was 57 µM.
In test [1], `O[C@@H]1CCCc2nc(C#Cc3ccccc3)ccc21` showed a Ki of 4710 nM. The EC50 turned out to be 180 nM in test [4] and 980 nM in [5]. Also, the Activity in test [6] was 2.5; in test [7] it was 3.1.
Turning to `CC1(C)CC(=O)c2cc(C#N)c(NC3CCCCC3)nc2C1`, in test [2], the IC50 stood at 4000 nM. In test [3], the result was inactive.
On to `CN(C)C(=O)c1cc2c(nc1NC1CCCC1)CC(C)(C)CC2=O`, for which the IC50 in [1] came out at 58 µM; in [11] it was 21 µM.
On to `O=C1CCCc2nc(OCc3ccccc3)ccc21`, for which the IC50 in [2] worked out at 25000 nM; in test [1] it was 1.9 µM.
Regarding `CCCCNc1nc2c(cc1C#N)C(=O)CC(C)(C)C2`, in test [2], the IC50 came out at 1700 nM. Further, the result in test [3] was inactive.
The matching figures for `CCCNc1nc2c(cc1C#N)C(=O)CC(C)(C)C2`: 2300 nM and “inactive”.
The matching figures for `CCCCCCNc1nc2c(cc1C#N)C(=O)CC(C)(C)C2`: 2600 nM and “inactive”.
With `CC1(C)CCc2nc(C#Cc3ccccc3)ccc2C1=O`, in test [1], the IC50 stood at 0.023 µM and the Ki amounted to 51 nM.
Take `O=C1CCCc2nc(C#Cc3ccccn3)ccc21`: in [1], the 50% inhibitory concentration (IC50) was 60 µM and the affinity corresponds to a Ki of 2360 nM.
For `CC1(C)CC(=O)c2cc(C#N)c(N3CCc4ccccc4C3)nc2C1`, the IC50 in test [2] stood at 1500 nM. Further, in test [3], the outcome was inactive.
For the molecule `O=C(NC12CC3CC(CC(C3)C1)C2)c1cnc2ccccc2c1`, in test [2], the IC50 was 52 nM.
As for `CC1(C)CC(=O)c2cc(C#N)c(N3CC=C(c4ccccc4)CC3)nc2C1`, the 50% inhibitory concentration (IC50) in test [2] is less than 1000 nM. For the same molecule, the outcome in [3] was inactive.
On to `COC(=O)c1ccc(C#Cc2ccccc2)nc1`, for which, in test [1], the half-maximal inhibitory concentration (IC50) turned out to be 4.6 µM and affinity was put at a Ki of 1400 nM.

The term IC50 denotes the concentration that inhibits the measured activity by half. Broadly, the Ki is the equilibrium dissociation constant of an inhibitor or competing ligand from its target. The low end stands for higher affinity, the high end for lower affinity. Usually EC50 stands for the concentration that produces a half-maximal response.
